Data: ChEMBL document CHEMBL4145591, “Phenotypic Screening To Discover Novel Chemical Series as Efficient Antihemorrhagic Agents” (ACS Med Chem Lett, 2018)
Calls of active or inactive are those of the source. No cut-off for these calls is given here.

How the values were obtained:
Stromelysin-2 = Stromelysin-2 (Homo sapiens, UniProt P09238); test: Inhibition of MMP10 (unknown origin) using fluorescently-labeled substrate measured every min for 1 min
Stromelysin-1 = Stromelysin-1 (Homo sapiens, UniProt P08254); test: Inhibition of MMP3 (unknown origin) using fluorescently-labeled substrate measured every min for 1 min
[1] = Solubility of the compound in saline solution at 10 mM; assay type: physicochemical; details: buffer, 10000 µM
[2] = Cytotoxicity against human THLE2 cells assessed as decrease in cell viability after 72 hrs by luminescence assay; assay type: cell-based; details: THLE-2 cells, read-out: LC50
Procedure, shortened: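 Healthy human hepatic THLE-2 line; compounds incubated with cells for 72 hours, then viability measured. Cytotoxicity reported as LC50.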

[3] = Therapeutic index, ratio of LC50 for human THLE2 cells to EC50 for antifibrinolytic activity in human whole blood; assay type: toxicity
Procedure, shortened: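 THLE-2 healthy hepatic cells were exposed to compound for 72 hours and cell viability was read to give LC50. Antifibrinolytic EC50 came from thromboelastography in triplicate or duplicate. The index is LC50 relative to EC50, expressed in log units.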

Mus musculus [4] = test: Antifibrinolytic activity in tPA-induced C57Bl6 mouse hyperfibrinolytic tail bleeding model assessed as bleeding time at 1 mg/kg, iv administered for 5 mins post tPA challenge for 5 mins measured up to 30 mins by spectrophotometric method (reference value: 29.28 +/- 0.4 min); assay type: functional
[5] = target: Matrix metalloproteinase-14 (Homo sapiens) (UniProt P50281); test: Inhibition of recombinant human MMP14 at 10 uM after 60 mins by fluorescence assay
[6] = target: T1, Matrilysin (Homo sapiens) (UniProt P09237); test: Inhibition of recombinant human MMP7 at 10 uM after 45 mins by fluorescence assay
T1 sequence (whole entry): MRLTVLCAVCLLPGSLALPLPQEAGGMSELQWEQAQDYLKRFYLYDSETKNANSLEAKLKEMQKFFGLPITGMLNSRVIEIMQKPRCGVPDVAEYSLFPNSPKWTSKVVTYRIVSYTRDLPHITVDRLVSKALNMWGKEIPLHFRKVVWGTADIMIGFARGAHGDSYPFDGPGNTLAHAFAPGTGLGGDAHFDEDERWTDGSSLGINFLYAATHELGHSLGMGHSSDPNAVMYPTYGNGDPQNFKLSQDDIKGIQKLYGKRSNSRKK

Mus musculus [7] = organism: Mus musculus; test: Potency index, ratio of bleeding time for tranexamic acid to bleeding time for test compound in tPA-induced C57Bl6 mouse hyperfibrinolytic tail bleeding model; assay type: functional
[8] = target: Prothrombin (Homo sapiens) (UniProt P00734); test: Effect on human plasma thrombin activity at 0.01 to 10 uM using S2238 as substrate incubated for 15 mins followed by substrate addition measured after 30 mins
Homo sapiens = organism: Homo sapiens; test: Effect on plasminogen/tPA (unknown origin) activity assessed as plasmin generation at 0.01 to 10 uM using S2251 as substrate incubated for 15 mins followed by substrate addition measured after 30 mins
[9] = target: Tissue-type plasminogen activator (Homo sapiens) (UniProt P00750); test: Effect on tPA (unknown origin) activity at 0.01 to 10 uM incubated for 15 mins
Sequence of Tissue-type plasminogen activator (Homo sapiens) (P00750 36-562 limits assumed): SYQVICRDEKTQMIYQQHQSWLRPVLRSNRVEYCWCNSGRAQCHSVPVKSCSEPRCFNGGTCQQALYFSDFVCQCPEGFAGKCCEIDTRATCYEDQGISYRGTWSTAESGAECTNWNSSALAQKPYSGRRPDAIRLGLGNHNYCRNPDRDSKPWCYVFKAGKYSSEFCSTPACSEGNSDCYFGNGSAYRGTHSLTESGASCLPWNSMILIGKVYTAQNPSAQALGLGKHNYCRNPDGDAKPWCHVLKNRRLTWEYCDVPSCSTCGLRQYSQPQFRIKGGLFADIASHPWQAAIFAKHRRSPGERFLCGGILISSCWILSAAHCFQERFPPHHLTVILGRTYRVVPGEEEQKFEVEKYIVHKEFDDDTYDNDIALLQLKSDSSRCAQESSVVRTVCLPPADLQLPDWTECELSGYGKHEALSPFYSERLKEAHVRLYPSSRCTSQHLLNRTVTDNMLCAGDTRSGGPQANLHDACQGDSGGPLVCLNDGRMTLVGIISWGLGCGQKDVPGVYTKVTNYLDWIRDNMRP

Sequence of Stromelysin-2 (P09238 whole entry): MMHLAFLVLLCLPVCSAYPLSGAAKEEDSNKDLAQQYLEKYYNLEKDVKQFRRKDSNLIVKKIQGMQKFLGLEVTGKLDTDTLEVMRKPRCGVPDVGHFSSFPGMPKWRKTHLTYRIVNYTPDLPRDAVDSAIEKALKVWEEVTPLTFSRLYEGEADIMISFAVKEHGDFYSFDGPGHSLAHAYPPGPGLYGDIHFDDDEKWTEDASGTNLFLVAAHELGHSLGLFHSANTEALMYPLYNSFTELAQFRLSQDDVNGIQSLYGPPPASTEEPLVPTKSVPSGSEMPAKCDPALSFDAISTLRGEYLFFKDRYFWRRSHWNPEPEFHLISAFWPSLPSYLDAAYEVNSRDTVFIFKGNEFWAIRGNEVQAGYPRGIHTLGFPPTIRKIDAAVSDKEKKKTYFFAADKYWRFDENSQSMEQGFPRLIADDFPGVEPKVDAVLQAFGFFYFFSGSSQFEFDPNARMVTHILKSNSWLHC
Sequence of Stromelysin-1 (P08254 whole entry): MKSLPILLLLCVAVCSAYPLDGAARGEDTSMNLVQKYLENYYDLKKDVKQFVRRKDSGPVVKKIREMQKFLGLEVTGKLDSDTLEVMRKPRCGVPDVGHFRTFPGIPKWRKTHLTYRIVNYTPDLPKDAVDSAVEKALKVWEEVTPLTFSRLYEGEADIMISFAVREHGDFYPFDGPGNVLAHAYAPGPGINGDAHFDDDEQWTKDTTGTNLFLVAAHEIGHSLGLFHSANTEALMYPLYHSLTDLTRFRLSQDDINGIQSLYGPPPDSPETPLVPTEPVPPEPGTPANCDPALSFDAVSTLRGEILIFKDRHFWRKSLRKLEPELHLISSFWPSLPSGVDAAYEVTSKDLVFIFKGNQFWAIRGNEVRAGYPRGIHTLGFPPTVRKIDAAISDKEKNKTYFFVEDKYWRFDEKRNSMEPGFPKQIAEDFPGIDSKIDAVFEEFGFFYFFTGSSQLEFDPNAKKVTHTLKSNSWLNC

Row | IC50 (Stromelysin-2) [µM] | IC50 (Stromelysin-1) [µM] | Compound | further results
1 | > 10 | > 10 | CN(C)S(=O)(=O)NC(=O)C1(S(=O)(=O)c2ccc(Oc3ccc(OC(F)(F)F)cc3)cc2)CCC2(CCNCC2)C1 (stereo not drawn) | 
2 | > 10 | > 10 | CS(=O)(=O)NC(=O)C1(S(=O)(=O)c2ccc(Oc3ccc(OC(F)(F)F)cc3)cc2)CCC2(CCNCC2)C1 (stereo not drawn) | 
3 | > 10 | > 10 | COc1ccc(Oc2ccc(S(=O)(=O)C3(C(=O)Nc4ccccc4N)CCC4(CCNCC4)C3)cc2Cl)cc1 (stereo not drawn) | 
4 | > 10 | > 10 | Nc1ccccc1NC(=O)C1(S(=O)(=O)c2ccc(Oc3ccc(OC(F)(F)F)cc3)c(Cl)c2)CCC2(CCNCC2)C1 (stereo not drawn) | 
5 | > 10 | > 10 | COc1ccc(S(=O)(=O)C2(C(=O)Nc3ccccc3N)CCC3(CCNCC3)C2)cc1Cl (stereo not drawn) | 
6 | > 10 | > 10 | O=S(=O)(c1ccc(Oc2ccc(OC(F)(F)F)cc2)cc1)C1CCC2(CCNCC2)C1 (stereo not drawn) | 
7 | > 10 | > 10 | CNC(=O)NC(=O)C1(S(=O)(=O)c2ccc(OC)c(Cl)c2)CCC2(CCNCC2)C1 (stereo not drawn) | 
8 | > 10 | > 10 | O=C(OCc1ccccc1)C1(S(=O)(=O)c2ccc(Oc3ccc(OC(F)(F)F)cc3)cc2)CCC2(CCNCC2)C1 (stereo not drawn) | 
9 | > 10 | > 10 | O=C(Nc1ccccc1O)C1(S(=O)(=O)c2ccc(Oc3ccc(OC(F)(F)F)cc3)cc2)CCC2(CCNCC2)C1 (stereo not drawn) | 
10 | > 10 | > 10 | O=C(Nc1nccs1)C1(S(=O)(=O)c2ccc(Oc3ccc(OC(F)(F)F)cc3)cc2)CCC2(CCNCC2)C1 (stereo not drawn) | 
11 | > 10 | > 10 | O=C1CN(C(=O)C2(S(=O)(=O)c3ccc(Oc4ccc(OC(F)(F)F)cc4)cc3)CCC3(CCNCC3)C2)CCN1 (stereo not drawn) | 
12 | > 10 | > 10 | O=C(Nc1ccccn1)C1(S(=O)(=O)c2ccc(Oc3ccc(OC(F)(F)F)cc3)cc2)CCC2(CCNCC2)C1 (stereo not drawn) | 
13 | > 10 | > 10 | COc1ccc(N)c(NC(=O)C2(S(=O)(=O)c3ccc(Oc4ccc(OC(F)(F)F)cc4)cc3)CCC3(CCNCC3)C2)c1 (stereo not drawn) | 
14 | > 10 | > 10 | O=C(O)C1(S(=O)(=O)c2ccc(Oc3ccc(OC(F)(F)F)cc3)cc2)CCC2(CCNCC2)C1 (stereo not drawn) | 
15 | > 10 | > 10 | Cc1ccc(-c2ccc(N)c(NC(=O)C3(S(=O)(=O)c4ccc(Oc5ccc(OC(F)(F)F)cc5)cc4)CCC4(CCNCC4)C3)c2)o1 (stereo not drawn) | 
16 | > 10 | > 10 | CON(C)C(=O)C1(S(=O)(=O)c2ccc(Oc3ccc(OC(F)(F)F)cc3)cc2)CCC2(CCNCC2)C1 (stereo not drawn) | 
17 | > 10 | > 10 | Nc1ccc(F)cc1NC(=O)C1(S(=O)(=O)c2ccc(Oc3ccc(OC(F)(F)F)cc3)cc2)CCC2(CCNCC2)C1 (stereo not drawn) | 
18 | > 10 | > 10 | COC(=O)C1(S(=O)(=O)c2ccc(Oc3ccc(OC(F)(F)F)cc3)cc2)CCC2(CCNCC2)C1 (stereo not drawn) | 

The remaining lines, values behind:

Row | Compound | IC50 (Stromelysin-2) [µM] | IC50 (Stromelysin-1) [µM] | further results
19 | NC(=O)C1(S(=O)(=O)c2ccc(Oc3ccc(OC(F)(F)F)cc3)cc2)CCC2(CCNCC2)C1 (stereo not drawn) | > 10 | > 10 | 
20 | CCCN1CCC2(CC1)CCC(C(=O)NC(=O)NC)(S(=O)(=O)c1ccc(Oc3ccc(OC(F)(F)F)cc3)cc1)C2 (stereo not drawn) | > 10 | > 10 | 
21 | O=S(=O)(c1ccc(Oc2ccc(OC(F)(F)F)cc2)cc1)C1(CO)CCC2(CCNCC2)C1 (stereo not drawn) | > 10 | > 10 | 
22 | Nc1ccccc1NC(=O)C1(S(=O)(=O)c2ccccc2NC2CCCCC2)CCC2(CCNCC2)C1 (stereo not drawn) | > 10 | > 10 | solubility [1]: Soluble
23 | Nc1ccc(-c2ccccc2)cc1NC(=O)C1(S(=O)(=O)c2ccc(Oc3ccc(OC(F)(F)F)cc3)cc2)CCC2(CCNCC2)C1 (stereo not drawn) | > 10 | > 10 | CC50 at 72 h [2]: 3.53 µM; log(ratio) [3]: >= 0.946
24 | CNC(=O)NC(=O)C1(S(=O)(=O)c2ccc(Oc3ccc(OC(F)(F)F)cc3)cc2)CCC2(CCNCC2)C1 (stereo not drawn) | > 10 | > 10 | solubility [1]: Soluble; CC50 at 72 h [2]: 16.2 µM; Time (Mus musculus [4]): 20.24 min; log(ratio) [3]: >= 1.607
25 | Nc1ccccc1NC(=O)C1(S(=O)(=O)c2ccc(NC3CCCCC3)cc2)CCC2(CCNCC2)C1 (stereo not drawn) | > 10 | > 10 | solubility [1]: Soluble; CC50 at 72 h [2]: 43.8 µM; Time (Mus musculus [4]): 6.58 min; log(ratio) [3]: >= 2.039
26 | CNC(=O)NC(=O)C1(S(=O)(=O)c2ccc(Oc3ccc(OC)cc3)c(Cl)c2)CCC2(CCNCC2)C1 (stereo not drawn) | > 10 | > 10 | 
27 | COc1ccc(S(=O)(=O)C2(C(=O)Nc3cc(-c4ccccc4)ccc3N)CCC3(CCNCC3)C2)cc1Cl (stereo not drawn) | > 10 | > 10 | 
28 | CCCN1CCC2(CC1)CCC(C(=O)Nc1ccccc1N)(S(=O)(=O)c1ccc(Oc3ccc(OC(F)(F)F)cc3)cc1)C2 (stereo not drawn) | > 10 | > 10 | inhibition [5]: inactive; inhibition [6]: inactive; CC50 at 72 h [2]: 3.94 µM; Time (Mus musculus [4]): 3.61 min; fold change (FC) (Mus musculus [7]): 3; Activity [8]: inactive; Activity (Homo sapiens): inactive; log(ratio) [3]: >= 0.993; Activity [9]: inactive
29 | C#CCCCN1CCC2(CC1)CCC(C(=O)Nc1ccccc1N)(S(=O)(=O)c1ccc(C(=O)c3ccccc3)cc1)C2 (stereo not drawn) | > 10 | > 10 | inhibition [5]: inactive; inhibition [6]: inactive; CC50 at 72 h [2]: 43.5 µM
30 | Nc1ccc(-c2cccs2)cc1NC(=O)C1(S(=O)(=O)c2ccc(Oc3ccc(OC(F)(F)F)cc3)cc2)CCC2(CCNCC2)C1 (stereo not drawn) | > 10 | > 10 | CC50 at 72 h [2]: 2.8 µM; log(ratio) [3]: 0.493
31 | Nc1ccccc1NC(=O)C1(S(=O)(=O)c2ccc(Oc3ccc(OC(F)(F)F)cc3)cc2)CCC2(CCNCC2)C1 (stereo not drawn) | > 10 | > 10 | CC50 at 72 h [2]: 7.22 µM; log(ratio) [3]: 0.904
32 | O=C(Oc1ccccc1)C1(S(=O)(=O)c2ccc(Oc3ccc(OC(F)(F)F)cc3)cc2)CCC2(CCNCC2)C1 (stereo not drawn) | > 10 | > 10 | CC50 at 72 h [2]: 3.9 µM; log(ratio) [3]: 0.637
